Test results taken from article PMC7902087 (Bioorganic & medicinal chemistry, 2020).
Read-outs that look alike come from different tables or passages of the source.

Tests used:
[1] = tested on: Hepatocellular carcinoma (HePG2); assay: In vitro antitumor MTT assay, HePG2; type: cell-based, human
[2] = tested on: Human prostate cancer (PC3); assay: In vitro antitumor MTT assay, PC3; type: cell-based; settings: read-out: In vitro cytotoxicity IC50 PC3
[3] = tested on: Staphylococcus aureus ATCC 29213; assay: Minimal inhibitory concentration, S. aureus; type: cell-based; settings: broth dilution, 37 °C 18 h
Bacillus cereus UW85 = assay: Minimal inhibitory concentration, B. cereus; type: cell-based; settings: broth dilution, 37 °C 18 h
[4] = tested on: Epitheliod Carcinoma Cervix cancer (Hela); assay: In vitro antitumor MTT assay, Hela; settings: read-out: In vitro cytotoxicity IC50 Hela
[5] = tested on: Mammary gland Breast cancer (MCF-7); assay: In vitro antitumor MTT assay, MCF-7
[6] = tested on: Pseudomonas aeruginosa PAO1; assay: Minimal inhibitory concentration, P. aeruginosa; type: cell-based; settings: broth dilution, 37 °C 18 h
Method in brief: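 Broth microdilution with serial 1:1 dilutions of test compound in Mueller Hinton broth. Wells are inoculated with bacterial suspension at 5 × 10^6 CFU/ml, and ampicillin/clavulanic acid serves as the positive control. Plates incubate at 37 °C for 18 h. MIC is the lowest concentration with no visible growth.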

Candida albicans CS351 = assay: Minimal inhibitory concentration, C. albicans; type: cell-based; settings: broth dilution, 37 °C 18 h
MCF-7 cells [7] = assay: Cell cycle arrest analysis; type: cell-based, human
MCF-7 cells [8] = assay: Detection of apoptosis; type: cell-based, human; settings: MCF-7, 24 h
[9] = tested on: HePG2, MCF-7, Hela and PC3 cell lines; assay: In vitro antitumor MTT assay, range over the four cell lines; type: cell-based; settings: Homo sapiens, read-out: IC50 range towards the four cell lines
[10] = tested on: Human lung fibroblast (WI38) cell line; assay: In vitro cytotoxicity against human normal cells; type: cell-based; settings: WI-38, read-out: IC50 against WI38 normal cells
[11] = read-out: In vitro cytotoxicity IC50 HePG2, MTT, Mean ± SD, n = 3
[12] = read-out: In vitro cytotoxicity IC50 MCF-7, MTT, Mean ± SD, n = 3
[13] = Homo sapiens, HepG2, read-out: In vitro cytotoxicity IC50 HePG2
[14] = Homo sapiens, MCF7, read-out: In vitro cytotoxicity IC50 MCF-7

“(E)-3-(benzofuran-2-yl)-3-hydroxy-2-((E)-(3-methylphenyl) diazenyl)acrylaldehyde [Compound 16]” was tested, and the IC50 [1, 11] was 52.3 ± 3.1 µM, the IC50 ([2]; MTT, Mean ± SD, n = 3) was 63.3 ± 3.9 µM and the “Minimal inhibitory concentration S. aureus” value [3] was 64 µg/mL. The “Minimal inhibitory concentration B. cereus” value (Bacillus cereus UW85) was 128 µg/mL, the IC50 ([4]; MTT, Mean ± SD, n = 3) was 69.4 ± 4 µM and the IC50 [5, 12] was 66.2 ± 3.9 µM.

For “(E)-3-(benzofuran-2-yl)-3-hydroxy-2-((E)-(2-methylphenyl) diazenyl)acrylaldehyde [Compound 17]”, the IC50 [1, 11] was 72.4 ± 3.5 µM, the IC50 ([2]; MTT, Mean ± SD, n = 3) was 77.6 ± 4.3 µM and the “Minimal inhibitory concentration S. aureus” value [3] was 8 µg/mL. For the same compound, the “Minimal inhibitory concentration B. cereus” value (Bacillus cereus UW85) was 256 µg/mL, the “Minimal inhibitory concentration P. aeruginosa” value [6] was 512 µg/mL and the “Minimal inhibitory concentration C. albicans” value (Candida albicans CS351) was 512 µg/mL. For the same compound, the IC50 ([4]; MTT, Mean ± SD, n = 3) was 75 ± 4.2 µM and the IC50 [5, 12] was 83.6 ± 4.3 µM.

For `C/C(=N\N=C\c1cccc(Cl)c1)c1cc2ccccc2o1` [Compound 23, (E)-1-(1-(benzofuran-2-yl)ethylidene)-2-((E)-3-chlorobenzylidene)hydrazine], the IC50 [1, 13] was 86.5 ± 4.3 µM, the IC50 ([2]; Homo sapiens) was 91.8 ± 4.9 µM and the IC50 ([4]; Homo sapiens, HeLa) was > 100 µM. For the same compound, the IC50 [5, 14] was > 100 µM.

In the case of `C/C(=N\Nc1nc(-c2ccccc2)cs1)c1cc2ccccc2o1` [Compound 8, (E)-2-(2-(1-(benzofuran-2-yl)ethylidene)hydrazinyl)-4-(4-phenyl)thiazole], the Cell cycle comment (MCF-7 cells [7]) is reported as “pre-G1 apoptosis and cell growth arrest at G2/M”, the “late apoptotic induction compared to control cells” value (MCF-7 cells [8]) is reported as 98 fold and the IC50 [9] is reported as 8.49 to 16.7 µM.

For `C/C(=N\Nc1nc(C)cs1)c1cc2ccccc2o1` [Compound 11, (E)-2-(2-(1-(benzofuran-2-yl)ethylidene)hydrazineyl)-4-methylthiazole], the IC50 [9] was 4 to 8.99 µM.

`COc1ccc(/N=N/C(C=O)=C(/O)c2cc3ccccc3o2)cc1` [Compound 13, (E)-3-(benzofuran-2-yl)-3-hydroxy-2-((E)-(4-methoxyphenyl)diazenyl)acrylaldehyde] was tested, and the IC50 [10] was 83.5 µM.

In the case of `C/C(=N\N=C\c1ccc([N+](=O)[O-])cc1)c1cc2ccccc2o1` [Compound 22, (E)-1-(1-(benzofuran-2-yl)ethylidene)-2-((E)-4-nitrobenzylidene) hydrazine], the IC50 [1, 13] is reported as 77.4 ± 3.9 µM, the IC50 ([2]; Homo sapiens) is reported as > 100 µM and the IC50 ([4]; Homo sapiens, HeLa) is reported as > 100 µM. It also gave an IC50 [5, 14] of 88.5 ± 4.6 µM.

With `CCOC(=O)Cc1csc(N/N=C(\C)c2cc3ccccc3o2)n1` [Compound 9, Ethyl (E)-2-(2-(2-(1-(benzofuran-2-yl)ethylidene)hydrazineyl)thiazol-4-yl)acetate] the Cell cycle comment (MCF-7 cells [7]) was “pre-G1 apoptosis and cell growth arrest at G2/M”, the “late apoptotic induction compared to control cells” value (MCF-7 cells [8]) was 54 fold and the late apoptotic induction (MCF-7 cells [8]; control 0.15%) was 8.1%. The IC50 [9] was 6.55 to 13.1 µM.

“(E)-2-(2-(1-(benzofuran-2-yl)ethylidene)hydrazineyl)-4-(benzofuran-5-yl)thiazole [Compound 10]” gave an IC50 [1, 11] of 21.2 ± 1.8 µM, an IC50 ([2]; MTT, Mean ± SD, n = 3) of 34.2 ± 2.6 µM and an IC50 ([4]; MTT, Mean ± SD, n = 3) of 24.1 ± 2.1 µM. For the same compound, the IC50 [5, 12] was 25.6 ± 2.2 µM.

Compound `COc1cccc2c1C(=O)c1c(O)c3c(c(O)c1C2=O)C[C@@](O)(C(=O)CO)C[C@@H]3O[C@H]1C[C@H](N)[C@H](O)[C@H](C)O1` [DOX, doxorubicin, reference compound] has an IC50 [9] of 4.17 to 8.87 µM.
